Data as given in ChEMBL document CHEMBL3822433, “Discovery of N-(3-fluoro-4-methylsulfonamidomethylphenyl)urea as a potent TRPV1 antagonistic template” (Bioorg Med Chem Lett, 2016).

What was measured:
Type in all cases: cell-based
[1] = target: T1, Transient receptor potential cation channel subfamily V member 1 (Homo sapiens, UniProt Q8NER1); test: Agonist activity at human TRPV1 expressed in CHO cells assessed as 45Ca2+ uptake incubated for 5 mins by liquid scintillation counting analysis
In short: (§1)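 Human TRPV1 heterologously expressed in CHO cells; 45Ca2+ uptake measured. Maximal response defined with saturating capsaicin (1 μM). Mean ± SEM of at least three experiments. Where shown, % agonism refers to test concentrations of 3–30 μM.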

[2] = target: T1, Transient receptor potential cation channel subfamily V member 1; test: Antagonist activity at human TRPV1 expressed in CHO cells assessed as inhibition of capsaicin-induced 45Ca2+ uptake incubated for 5 mins by liquid scintillation counting analysis
[3] = target: T1, Transient receptor potential cation channel subfamily V member 1; test: Displacement of [3H]-resiniferatoxin from human TRPV1 expressed in CHO cells incubated for 60 mins by scintillation counting analysis
In short: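 Competition binding against [3H]-resiniferatoxin using human TRPV1 heterologously expressed in CHO cells; Ki reported. Mean ± SEM of at least three experiments.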

[4] = target: T1, Transient receptor potential cation channel subfamily V member 1; test: Antagonist activity at human TRPV1 expressed in CHO cells assessed as inhibition of capsaicin-induced 45Ca2+ uptake preincubated for 30 mins prior to capsaicin challenge measured after 5 mins by liquid scintillation counting analysis
In short: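 CHO cells heterologously expressing human TRPV1 were given a 30 min pre-incubation with antagonist before challenge with capsaicin (30 nM). Capsaicin-stimulated 45Ca2+ uptake was read out, and Ki(ant) was derived from dose-dependent inhibition, allowing for competition with capsaicin. Values are mean ± SEM, with n ≥ 3 experiments.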

[5] = target: T1, Transient receptor potential cation channel subfamily V member 1; test: Antagonist activity at human TRPV1 expressed in CHO cells assessed as inhibition of capsaicin-induced 45Ca2+ uptake preincubated for 15 mins prior to capsaicin challenge measured after 5 mins by liquid scintillation counting analysis
In short: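 Human TRPV1 heterologously expressed in CHO cells; cells pre-incubated with antagonist for 15 min, then challenged with capsaicin (30 nM) and 45Ca2+ uptake measured. Dose-dependent inhibition was used to derive Ki(ant), correcting for capsaicin–antagonist competition. Values are mean ± SEM of at least three experiments.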

[6] = target: T1, Transient receptor potential cation channel subfamily V member 1; test: Antagonist activity at human TRPV1 expressed in CHO cells assessed as inhibition of capsaicin-induced 45Ca2+ uptake at 3 to 30 uM incubated for 5 mins by liquid scintillation counting analysis
[7] = target: T1, Transient receptor potential cation channel subfamily V member 1; test: Agonist activity at human TRPV1 expressed in CHO cells assessed as 45Ca2+ uptake at 3 to 30 uM incubated for 5 mins by liquid scintillation counting analysis; in short: as §1

T1 sequence (Q8NER1 whole entry): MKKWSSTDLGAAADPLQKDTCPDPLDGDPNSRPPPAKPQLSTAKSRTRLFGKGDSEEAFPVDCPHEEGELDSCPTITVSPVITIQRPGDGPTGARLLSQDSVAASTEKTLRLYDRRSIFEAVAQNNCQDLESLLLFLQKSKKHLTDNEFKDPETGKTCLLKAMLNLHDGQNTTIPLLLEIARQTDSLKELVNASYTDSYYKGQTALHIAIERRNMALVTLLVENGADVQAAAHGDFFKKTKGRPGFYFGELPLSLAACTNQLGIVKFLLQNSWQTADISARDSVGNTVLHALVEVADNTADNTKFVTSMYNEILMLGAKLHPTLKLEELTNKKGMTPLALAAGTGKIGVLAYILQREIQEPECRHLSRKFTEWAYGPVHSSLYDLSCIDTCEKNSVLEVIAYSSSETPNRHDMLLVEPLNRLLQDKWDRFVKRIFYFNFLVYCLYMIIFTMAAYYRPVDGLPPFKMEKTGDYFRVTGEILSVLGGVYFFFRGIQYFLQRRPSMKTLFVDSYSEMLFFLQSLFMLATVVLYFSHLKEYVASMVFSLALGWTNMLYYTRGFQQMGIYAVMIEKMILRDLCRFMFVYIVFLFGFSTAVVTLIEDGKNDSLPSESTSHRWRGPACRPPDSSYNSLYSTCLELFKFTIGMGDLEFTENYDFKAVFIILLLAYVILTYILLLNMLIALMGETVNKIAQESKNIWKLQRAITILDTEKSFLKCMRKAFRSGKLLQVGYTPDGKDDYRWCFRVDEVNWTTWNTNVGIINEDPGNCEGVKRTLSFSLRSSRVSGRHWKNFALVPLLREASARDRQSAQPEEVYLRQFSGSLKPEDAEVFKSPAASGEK

## CC1CCN(c2nc(C(F)(F)F)ccc2CCNC(=O)C(C)c2ccc(NS(C)(=O)=O)c(F)c2)CC1 (stereo unspecified)
[1]
  EC50: Not Active
[2]
  Ki: 95 nM
[3]
  Ki: 54 nM

## CC1CCN(c2nc(C(F)(F)F)ccc2CNC(=O)NC(C)c2ccc(NS(C)(=O)=O)c(F)c2)CC1 (stereo unspecified)
[1]
  EC50: Not Active
[2]
  Ki: 28.1 nM
[3]
  Ki: 31.6 nM

## CC1CCN(c2nc(C(F)(F)F)ccc2CNC(=O)[C@@H](C)c2ccc(NS(C)(=O)=O)c(F)c2)CC1
[1]
  EC50: Not Active

## Cc1cccc(N(C(=O)NCc2ccc(C(F)(F)F)nc2N2CCC(C)CC2)c2ccc(NS(C)(=O)=O)c(F)c2)c1
[1]
  EC50: Not Active
[4]
  Ki: 860 nM
[5]
  Ki: 2200 nM
[3]
  Ki: 490 nM

## CC1CCN(c2nc(C(F)(F)F)ccc2CNC(=O)C(C)c2ccc(NS(C)(=O)=O)c(F)c2)CC1 (stereo unspecified)
[1]
  EC50: Not Active

## CC1CCN(c2nc(C(F)(F)F)ccc2CNC(=O)N(C)c2ccc(NS(C)(=O)=O)c(F)c2)CC1
[1]
  EC50: Not Active
[2]
  Ki: 59 nM
[3]
  Ki: 1160 nM

## CC1CCN(c2nc(C(F)(F)F)ccc2CNC(=O)NCc2ccc(CNS(C)(=O)=O)c(F)c2)CC1
[1]
  EC50: Not Active
[2]
  Ki: 199 nM
[3]
  Ki: 410 nM

## CC1CCN(c2nc(C(F)(F)F)ccc2CCNC(=O)Nc2ccc(NS(C)(=O)=O)c(F)c2)CC1
[6]
  inhibition: 49%
[7]
  Activity: 29%
[3]
  Ki: 210 nM

## CC1CCN(c2nc(C(F)(F)F)ccc2CNC(=O)Nc2ccc(NS(C)(=O)=O)c(F)c2)CC1
[1]
  EC50: Not Active
[2]
  Ki: 149 nM
[3]
  Ki: 83 nM

## CC1CCN(c2nc(C(F)(F)F)ccc2CNC(=O)C(C)c2ccc(CNS(C)(=O)=O)c(F)c2)CC1 (stereo unspecified)
[1]
  EC50: Not Active
[2]
  Ki: 27.6 nM
[3]
  Ki: 230 nM

## CC1CCN(c2nc(C(F)(F)F)ccc2CNC(=O)NCc2ccc(NS(C)(=O)=O)c(F)c2)CC1
[1]
  EC50: Not Active

## CC1CCN(c2nc(C(F)(F)F)ccc2CNC(=O)Nc2ccc(CNS(C)(=O)=O)c(F)c2)CC1
[1]
  EC50: Not Active
[2]
  Ki: 12.5 nM
[3]
  Ki: 6.77 nM
